Source: ChEMBL document CHEMBL1140069, “In vitro antifungal activity of polyfunctionalized 2-(hetero)arylquinolines prepared through imino Diels-Alder reactions” (2008)
≈ marks a conversion by molar mass, not a printed value.

Legend:
Assay type in all cases: functional
[1] = test system: Cryptococcus neoformans; assay: Antimicrobial activity against Cryptococcus neoformans IM 961951 isolate at 25 ug/ml after 48 hrs
Procedure, shortened: (§1)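 Clinical Cryptococcus isolates kept on Sabouraud-dextrose agar slopes; inoculum 1–5 × 10³ CFU/mL. Quinoline DMSO stocks were diluted in RPMI-1640 to final 100–6.25 µg/mL, with DMSO ≤2%. An equal volume of inoculum was added (200 µL per well). Run in triplicate.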

[2] = test system: Candida tropicalis; assay: Antimicrobial activity against Candida tropicalis C131 isolate at 12.5 ug/ml after 24 hrs
Procedure, shortened: (§2)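 Percent growth inhibition in 96-well microplates. Compound stocks in DMSO (≤2%) were diluted in RPMI-1640 to final 100–6.25 µg/mL, and 100 µL inoculum was added (final 200 µL). Controls were a growth well (inoculum with matching DMSO, no compound) and a sterility well (no inoculum). Inhibition was calculated against growth and sterility wells.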

[3] = test system: Cryptococcus neoformans; assay: Antimicrobial activity against Cryptococcus neoformans IM 983040 isolate at 6.25 ug/ml after 48 hrs; procedure, shortened: as §1
[4] = test system: Cryptococcus neoformans; assay: Antimicrobial activity against Cryptococcus neoformans IM 042074 isolate at 12.5 ug/ml after 48 hrs; procedure, shortened: as §2
[5] = test system: Cryptococcus neoformans; assay: Antimicrobial activity against Cryptococcus neoformans IM 052470 isolate at 6.25 ug/ml after 48 hrs; procedure, shortened: as §2
[6] = test system: Candida albicans; assay: Antimicrobial activity against Candida albicans C130 isolate at 25 ug/ml after 24 hrs
Procedure, shortened: (§3)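 Growth-inhibition microplate test. Strains are grown on Sabouraud-chloramphenicol agar for 48 h at 30 °C, and inoculum is added to RPMI-1640 containing compound at a final 100–6.25, with DMSO ≤2%. Each strain has a growth control (same DMSO, no compound) and a sterility control.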

[7] = test system: Nakaseomyces glabratus; assay: Antimicrobial activity against Candida glabrata C115 isolate at 100 ug/ml after 24 hrs; procedure, shortened: as §3
[8] = test system: Cryptococcus neoformans; assay: Antimicrobial activity against Cryptococcus neoformans IM 972724 isolate at 100 ug/ml after 48 hrs; procedure, shortened: as §1
[9] = test system: Cryptococcus neoformans; assay: Antimicrobial activity against Cryptococcus neoformans IM 983036 isolate at 25 ug/ml after 48 hrs; procedure, shortened: as §1
[10] = test system: Candida albicans; assay: Antimicrobial activity against Candida albicans ATCC 10231 at 50 ug/ml after 24 hrs; settings: ATCC 10231, 24 h; procedure, shortened: as §3
[11] = test system: Cryptococcus neoformans; assay: Antimicrobial activity against Cryptococcus neoformans ATCC 32264 at 50 ug/ml after 48 hrs; settings: ATCC 32264, 48 h; procedure, shortened: as §2
[12] = test system: Trichophyton mentagrophytes; assay: Antifungal activity against Trichophyton mentagrophytes ATCC 9972 after 48 hrs by broth microdilution technique; settings: ATCC 9972, 48 h
Procedure, shortened: (§4)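 CLSI broth microdilution: M-27 A2 for yeasts and M-38 A for filamentous fungi. Medium is RPMI-1640 buffered to pH 7.0 with MOPS. Compound is diluted twofold from 250 to 0.98, final DMSO ≤2%. Inoculum is 1–5 × 10³ CFU/mL. Plates are incubated at 35 °C in a moist, dark chamber and read visually at 48 h. MIC100 is the lowest concentration giving total growth inhibition versus drug-free control.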

[13] = test system: Cryptococcus neoformans; assay: Antimicrobial activity against Cryptococcus neoformans IM 972751 isolate at 50 ug/ml after 48 hrs; procedure, shortened: as §1
[14] = test system: Cryptococcus neoformans; assay: Antimicrobial activity against Cryptococcus neoformans IM 031631 isolate at 25 ug/ml after 48 hrs; procedure, shortened: as §2
[15] = test system: Candida parapsilosis; assay: Antimicrobial activity against Candida parapsilosis C124 isolate at 25 ug/ml after 24 hrs; settings: Lodderomyces parapsilosis; procedure, shortened: as §2
[16] = test system: Pichia kudriavzevii; assay: Antimicrobial activity against Candida krusei C117 isolate at 6.25 ug/ml after 24 hrs; procedure, shortened: as §2
[17] = test system: Cryptococcus neoformans; assay: Antimicrobial activity against Cryptococcus neoformans ATCC 32264 at 6.25 ug/ml after 48 hrs; settings: ATCC 32264, 48 h; procedure, shortened: as §2
[18] = test system: Cryptococcus neoformans; assay: Antimicrobial activity against Cryptococcus neoformans IM 00319 isolate at 100 ug/ml after 48 hrs; procedure, shortened: as §2
[19] = test system: Cryptococcus neoformans; assay: Antimicrobial activity against Cryptococcus neoformans ATCC 32264 at 25 ug/ml after 48 hrs; settings: ATCC 32264, 48 h; procedure, shortened: as §2
[20] = test system: Cryptococcus neoformans; assay: Antimicrobial activity against Cryptococcus neoformans ATCC 32264 at 100 ug/ml after 48 hrs; settings: ATCC 32264, 48 h; procedure, shortened: as §2
[21] = test system: Candida parapsilosis; assay: Antimicrobial activity against Candida parapsilosis C124 isolate at 50 ug/ml after 24 hrs; settings: Lodderomyces parapsilosis; procedure, shortened: as §2
[22] = test system: Candida parapsilosis; assay: Antimicrobial activity against Candida parapsilosis C124 isolate at 100 ug/ml after 24 hrs; settings: Lodderomyces parapsilosis; procedure, shortened: as §2
[23] = test system: Cryptococcus neoformans; assay: Antimicrobial activity against Cryptococcus neoformans IM 983040 isolate at 50 ug/ml after 48 hrs; procedure, shortened: as §1
[24] = test system: Candida albicans; assay: Antimicrobial activity against Candida albicans C128 isolate at 50 ug/ml after 24 hrs; procedure, shortened: as §3
[25] = test system: Candida albicans; assay: Antimicrobial activity against Candida albicans ATCC 10231 at 25 ug/ml after 24 hrs; settings: ATCC 10231, 24 h; procedure, shortened: as §3
[26] = test system: Cryptococcus neoformans; assay: Antimicrobial activity against Cryptococcus neoformans IM 052470 isolate at 50 ug/ml after 48 hrs; procedure, shortened: as §2
[27] = test system: Cryptococcus neoformans; assay: Antimicrobial activity against Cryptococcus neoformans IM 00319 isolate at 6.25 ug/ml after 48 hrs; procedure, shortened: as §2
[28] = test system: Candida parapsilosis; assay: Antimicrobial activity against Candida parapsilosis C124 isolate at 6.25 ug/ml after 24 hrs; settings: Lodderomyces parapsilosis; procedure, shortened: as §2
[29] = test system: Candida albicans; assay: Antimicrobial activity against Candida albicans C129 isolate at 50 ug/ml after 24 hrs; procedure, shortened: as §3
[30] = test system: Cryptococcus neoformans; assay: Antimicrobial activity against Cryptococcus neoformans IM 031706 isolate at 100 ug/ml after 48 hrs; procedure, shortened: as §2
[31] = test system: Cryptococcus neoformans; assay: Antimicrobial activity against Cryptococcus neoformans IM 983036 isolate at 6.25 ug/ml after 48 hrs; procedure, shortened: as §1
[32] = test system: Candida albicans; assay: Antimicrobial activity against Candida albicans C127 isolate at 50 ug/ml after 24 hrs; settings: C127, 24 h; procedure, shortened: as §3
[33] = test system: Candida albicans; assay: Antimicrobial activity against Candida albicans C129 isolate at 100 ug/ml after 24 hrs; procedure, shortened: as §3
[34] = test system: Aspergillus flavus; assay: Antifungal activity against Aspergillus flavus ATCC 9170 after 48 hrs by broth microdilution technique; settings: ATCC 9170, 48 h; procedure, shortened: as §4
[35] = test system: Candida albicans; assay: Antimicrobial activity against Candida albicans C126 isolate at 100 ug/ml after 24 hrs; procedure, shortened: as §3
[36] = test system: Cryptococcus neoformans; assay: Antimicrobial activity against Cryptococcus neoformans IM 042074 isolate at 25 ug/ml after 48 hrs; procedure, shortened: as §2
[37] = test system: Cryptococcus neoformans; assay: Antimicrobial activity against Cryptococcus neoformans IM 972724 isolate at 50 ug/ml after 48 hrs; procedure, shortened: as §1
[38] = test system: Pichia kudriavzevii; assay: Antimicrobial activity against Candida krusei C117 isolate at 12.5 ug/ml after 24 hrs; procedure, shortened: as §2
[39] = test system: Candida albicans; assay: Antimicrobial activity against Candida albicans C128 isolate at 25 ug/ml after 24 hrs; procedure, shortened: as §3
[40] = test system: Cryptococcus neoformans; assay: Antimicrobial activity against Cryptococcus neoformans IM 052470 isolate at 25 ug/ml after 48 hrs; procedure, shortened: as §2
[41] = test system: Cryptococcus neoformans; assay: Antimicrobial activity against Cryptococcus neoformans IM 031706 isolate at 50 ug/ml after 48 hrs; procedure, shortened: as §2
[42] = test system: Candida albicans; assay: Antimicrobial activity against Candida albicans C128 isolate at 6.25 ug/ml after 24 hrs; procedure, shortened: as §3
[43] = test system: Cryptococcus neoformans; assay: Antimicrobial activity against Cryptococcus neoformans IM 961951 isolate at 100 ug/ml after 48 hrs; procedure, shortened: as §2
[44] = test system: Candida albicans; assay: Antimicrobial activity against Candida albicans C129 isolate at 25 ug/ml after 24 hrs; procedure, shortened: as §3

Cc1cc(-c2ccncc2)nc2ccccc12
inhibition at 25 µg/mL [1]: 78%
inhibition at 12.5 µg/mL [2]: 54%
inhibition at 6.25 µg/mL [3]: 0%
inhibition at 12.5 µg/mL [4]: 76%
inhibition at 6.25 µg/mL [5]: 0%
inhibition at 25 µg/mL [6]: 48%
inhibition at 100 µg/mL [7]: 75%
inhibition at 100 µg/mL [8]: 74%
inhibition at 25 µg/mL [9]: 45%
inhibition at 50 µg/mL [10]: 73%
inhibition at 50 µg/mL [11]: 100%
MIC [12]: 25 µg/mL (≈ 113 µM)
inhibition at 50 µg/mL [13]: 20%
inhibition at 25 µg/mL [14]: 57%
inhibition at 25 µg/mL [15]: 0%
inhibition at 6.25 µg/mL [16]: 0%
inhibition at 6.25 µg/mL [17]: 83%
inhibition at 100 µg/mL [18]: 92%
inhibition at 25 µg/mL [19]: 100%
inhibition at 100 µg/mL [20]: 100%
inhibition at 50 µg/mL [21]: 5%
inhibition at 100 µg/mL [22]: 55%
inhibition at 50 µg/mL [23]: 34%
inhibition at 50 µg/mL [24]: 15%
inhibition at 25 µg/mL [25]: 63%
inhibition at 50 µg/mL [26]: 75%
inhibition at 6.25 µg/mL [27]: 12%
inhibition at 6.25 µg/mL [28]: 0%
inhibition at 50 µg/mL [29]: 82%
inhibition at 100 µg/mL [30]: 100%
inhibition at 6.25 µg/mL [31]: 0%
inhibition at 50 µg/mL [32]: 65%
inhibition at 100 µg/mL [33]: 85%
MIC [34]: 100 µg/mL (≈ 454 µM)
inhibition at 100 µg/mL [35]: 69%
inhibition at 25 µg/mL [36]: 87%
inhibition at 50 µg/mL [37]: 23%
inhibition at 12.5 µg/mL [38]: 0%
inhibition at 25 µg/mL [39]: 0%
inhibition at 25 µg/mL [40]: 53%
inhibition at 50 µg/mL [41]: 69%
inhibition at 6.25 µg/mL [42]: 0%
inhibition at 100 µg/mL [43]: 97%
inhibition at 25 µg/mL [44]: 50%

c1ccc(-c2ccc3ccccc3n2)cc1 [2-PHENYLQUINOLINE]
inhibition at 25 µg/mL [1]: 10%
inhibition at 6.25 µg/mL [3]: 0%
inhibition at 12.5 µg/mL [4]: 7%
inhibition at 6.25 µg/mL [5]: 0%
inhibition at 100 µg/mL [8]: 99%
inhibition at 25 µg/mL [9]: 0%
inhibition at 50 µg/mL [10]: 0%
inhibition at 50 µg/mL [11]: 100%
MIC [12]: 25 µg/mL (≈ 122 µM)
inhibition at 50 µg/mL [13]: 54%
inhibition at 25 µg/mL [14]: 15%
inhibition at 6.25 µg/mL [17]: 0%
inhibition at 100 µg/mL [18]: 47%
inhibition at 25 µg/mL [19]: 77%
inhibition at 100 µg/mL [20]: 100%
inhibition at 50 µg/mL [23]: 29%
inhibition at 25 µg/mL [25]: 0%
inhibition at 50 µg/mL [26]: 76%
inhibition at 6.25 µg/mL [27]: 0%
inhibition at 100 µg/mL [30]: 67%
inhibition at 6.25 µg/mL [31]: 0%
MIC [34]: > 250 µg/mL
inhibition at 25 µg/mL [36]: 33%
inhibition at 50 µg/mL [37]: 87%
inhibition at 25 µg/mL [40]: 35%
inhibition at 50 µg/mL [41]: 46%
inhibition at 100 µg/mL [43]: 45%
